Most compounds without a hit are left out; they make up all but 3.7% or so of the library.
KCNK3 inh – human KCNK3 channel inhibitors, primary screen, CHO cells, FluxOR thallium flux, B-score; B-score at 10 µM; Potassium channel subfamily K member 3 (Homo sapiens), O14649; FluxOR fluorescence; hits give low values; 340,000 tested, 0.84% active;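 active = B-score under library mean minus 4 SD, starting fluorescence ratio at most library mean plus 5 SD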;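 also: more negative B-score means stronger inhibition of thallium flux through KCNK3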
hERG rescue – hERG rescue from dofetilide block, primary screen, cell-based, CHO-hERG, FluxOR thallium flux, dofetilide IC70 | Voltage-gated inwardly rectifying potassium channel KCNH2 (Homo sapiens), Q12809 | AID 1511, 2009 | dofetilide IC70 present | activation (rescue from dofetilide block), less the hit threshold, % at 10 µM | 310,000 tested, 0.51% active;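 active = activation above the mean of controls blocked by dofetilide plus 5 SD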;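 also: thallium influx through hERG after potassium depolarization seen as dye fluorescence rise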
KCNQ1 inh – inhibitors of human KCNQ1 channel, primary screen, cell-based, thallium flux, high-throughput; Potassium voltage-gated channel subfamily KQT member 1 (Homo sapiens), P51787; CHO-K1 KCNQ1, FluxOR thallium flux fluorescence; hits give high values; B-score at 10 µM; 310,000 tested, 1.3% active; AID 2642, 2010;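 active = compounds whose thallium flux B-score, printed positive for inhibition, exceeds three library SD while starting fluorescence stays within three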;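 also: channel opened by potassium depolarization with thallium stimulus after 20 min compound exposure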
KCNQ1 act – potentiators or activators of KCNQ1 channel, primary screen, cell-based, thallium flux, high-throughput | CHO-K1 KCNQ1, thallium flux FluxOR fluorescence; hits give high values | Potassium voltage-gated channel subfamily KQT member 1 (Homo sapiens), P51787 | AID 2648, 2010 | B-score at 10 µM | 310,000 tested, 0.35% active;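 active = fluorescence ratio B-score, a plate-corrected score, at least three library SD, with initial intensity B-score within 5 SD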
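Medium – assay buffer, equal DMSO in all wells · Material – CHO-K1 cell line with stable KCNQ1 potassium channel expression · Signal – kinetic FluxOR thallium fluorescence, 10-s 1-Hz baseline, 110-s post-stimulus read · Compound – single concentration per compound, DMSO matched to controls · Schedule – 37 °C overnight plating, 90-min dark dye load, 20-min compound pretreatment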
KCNK9 block – KCNK9 potassium channel inhibitors, primary screen, HEK293 cells, thallium flux. Potassium channel subfamily K member 9 (Homo sapiens), Q9NPC2. FluxOR thallium flux fluorescence; hits give low values. B-score at 10 µM. 310,000 tested, 1.2% active. AID 488922, 2010;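 active = ratio B-score over 3 SD below the library mean, with starting fluorescence within 5 SD of its mean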;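 also: negative B-score means less thallium flux so channel inhibition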
Kir21 block – inhibitors of mouse Kir2.1 inward-rectifier potassium channel. B-score at 10 µM. HEK293-Kir2.1, FluxOR thallium flux fluorescence; hits give low values. 310,000 tested, 0.85% active. Inward rectifier potassium channel 2 (Mus musculus), P35561;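 active = fluorescence ratio B-score at or below minus 3 SD of library scores, with starting-brightness B-score within 2 SD, cut at about -4.2 in these data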;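 also: channel flux triggered by added potassium and thallium sulfate stimulus; B-score of peak minus minimum fluorescence over baseline after thallium stimulus; more negative B-score means stronger Kir2.1 block with less thallium influx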
Target sequence (P35561 whole entry, looked up): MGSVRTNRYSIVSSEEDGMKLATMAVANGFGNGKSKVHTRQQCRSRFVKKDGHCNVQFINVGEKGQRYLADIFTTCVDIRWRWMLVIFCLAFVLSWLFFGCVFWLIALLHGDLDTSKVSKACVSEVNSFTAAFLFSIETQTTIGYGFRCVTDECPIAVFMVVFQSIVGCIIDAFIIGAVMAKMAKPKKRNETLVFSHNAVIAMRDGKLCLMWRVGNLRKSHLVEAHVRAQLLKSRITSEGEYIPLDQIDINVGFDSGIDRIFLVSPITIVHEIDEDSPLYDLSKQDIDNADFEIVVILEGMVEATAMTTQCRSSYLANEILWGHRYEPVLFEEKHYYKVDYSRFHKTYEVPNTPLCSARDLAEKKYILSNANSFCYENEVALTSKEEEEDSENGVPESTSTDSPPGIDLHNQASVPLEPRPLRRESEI
* marks the source's active call; other numbers are inactive results.

How did CCOC(=O)c1ccc(Oc2nc(N(C)C)nc(N(C)C)n2)cc1 do in these assays?
KCNK3 inh: inactive; hERG rescue: -1; KCNQ1 inh: inactive; KCNQ1 act: inactive; KCNK9 block: inactive; Kir21 block: -1.2

Results for CCCCn1c(NCc2ccccc2O)nc2ccccc21 ?
KCNK3 inh: inactive; hERG rescue: -11; KCNQ1 inh: inactive; KCNQ1 act: inactive; KCNK9 block: inactive; Kir21 block: 1.7

How did Cc1nccn1CC(=O)N/N=C/c1cccs1 do in these assays?
KCNK3 inh: inactive; hERG rescue: -2; KCNQ1 inh: inactive; KCNQ1 act: inactive; KCNK9 block: inactive; Kir21 block: -1.3

Results for Cc1oc(C)c2c(=O)ccc3c(c12)OC(N)=C(C#N)C3c1ccc(F)cc1 (stereo not drawn) ?
KCNK3 inh: inactive; hERG rescue: -6; KCNQ1 inh: 8*; KCNQ1 act: inactive; KCNK9 block: inactive; Kir21 block: -0.01

How did CC(=O)N1c2ccccc2-c2nc3ccccc3n2C1C (stereo not drawn) do in these assays?
KCNK3 inh: inactive; hERG rescue: -13; KCNQ1 inh: inactive; KCNQ1 act: inactive; KCNK9 block: inactive; Kir21 block: 0.39

Results for CC(C)=CCc1c2c(c3occ(-c4ccc(O)cc4)c(=O)c3c1O)C=CC(C)(C)O2 ?
KCNK3 inh: inactive; hERG rescue: -8; KCNQ1 inh: inactive; KCNQ1 act: inactive; KCNK9 block: inactive; Kir21 block: -1.4

Results for CCCCOc1ccccc1NC(=O)Cn1c(-c2nonc2N)nc2ccccc21 ?
KCNK3 inh: -8.8*; hERG rescue: -9; KCNQ1 inh: inactive; KCNQ1 act: inactive; KCNK9 block: inactive; Kir21 block: -0.93

How did O=C(CSc1nccn1-c1ccccc1)NO do in these assays?
KCNK3 inh: inactive; hERG rescue: -13; KCNQ1 inh: inactive; KCNQ1 act: inactive; KCNK9 block: inactive; Kir21 block: 0.02

What do the screens show for `c1ccc(-c2nnsc2-c2ncc[nH]2)cc1`?
KCNK3 inh: inactive; hERG rescue: 4.7*; KCNQ1 inh: inactive; KCNQ1 act: inactive; KCNK9 block: inactive; Kir21 block: -1.2

What do the screens show for `COc1ccc2nc(Nc3sc4c(c3C(N)=O)CCCC4)sc2c1`?
KCNK3 inh: inactive

How did N#C/C(=C\c1ccccc1)C(=O)N1CCN(c2ccccc2F)CC1 do in these assays?
KCNK3 inh: inactive; hERG rescue: -7; KCNQ1 inh: inactive; KCNQ1 act: inactive; KCNK9 block: inactive; Kir21 block: -5.1*

What do the screens show for `c1ccc(C(c2ccccc2)N2CCN(c3nc4ccccc4n4cnnc34)CC2)cc1`?
hERG rescue: -8; KCNQ1 inh: 6*; KCNQ1 act: inactive; KCNK9 block: inactive; Kir21 block: 1.5

How did Cc1ccc(-n2nc3c(=O)n(CCCC(=O)NCc4ccc(C)o4)nc(C)c3c2C)cc1 do in these assays?
KCNK3 inh: inactive; hERG rescue: -9; KCNQ1 inh: inactive; KCNQ1 act: inactive; KCNK9 block: inactive; Kir21 block: -0.62

How did N#Cc1ccsc1NC(=O)c1ccc(Cl)c([N+](=O)[O-])c1 do in these assays?
KCNK3 inh: inactive; hERG rescue: -15; KCNQ1 inh: 7*; KCNQ1 act: inactive; KCNK9 block: inactive; Kir21 block: 0.84

What do the screens show for `COc1ccccc1CCC(=O)NNC(=O)c1cccs1`?
KCNK3 inh: inactive

Results for COc1ccc(NC(=O)Nc2cc(C(C)(C)C)on2)cc1OC ?
KCNK3 inh: inactive; hERG rescue: -11; KCNQ1 inh: inactive; KCNQ1 act: inactive; KCNK9 block: inactive; Kir21 block: -0.3
